From PubChem BioAssay
GPR7 antag – blocks human GPR7 receptor signaling | AID 1861 | GPR7-expressing cells, fluorescence antagonist assay | inhibition, % at 4.4 µM | P48145 | hit rate 1.1% among 290,000; in the data active = inhibition above about 16%, passing the limit was not always enough;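 note: cells stimulated with the agonist NPW; 0% = agonist with vehicle and 100% = vehicle without agonist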
CHO parental Ca – signal in parental CHO cells, OX1R antagonist counter-screen. parental CHO-K1, ATP-induced calcium, Fluo-8 fluorescence. inhibition, % at 5.6 µM. hit rate 0.63% among 330,000. AID 463079;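 active = inhibition above that plate's mean sample inhibition plus 3 SD, cut at about 26% in these data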;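 note: 0% = ATP-challenged DMSO wells and 100% = DMSO wells without ATP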
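Test system: untransfected parental CHO cell line; also added: ATP stimulus; dosing: 5.6 µM, single dose; signal: calcium-sensitive Fluo-8 fluorescence; measure: percent inhibition of ATP-evoked calcium rise, normalized to controls; benchmarks: low control ATP plus DMSO, high control DMSO only; replication: one well per compound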
OX1R antag-1 – blocks the human orexin 1 receptor. CHO/OX1R cells, Fluo-8 calcium fluorescence, orexin A. inhibition, % at 5 µM. hit rate 0.43% among 330,000. O43613. AID 434989;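 active = inhibition above its plate's threshold, mean inhibition of all tested compounds on the plate plus 3 SD, cut at about 37% in these data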;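 note: 0% = orexin A challenge wells and 100% = SB-334867-A antagonist wells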
Target sequence (O43613 whole entry, looked up): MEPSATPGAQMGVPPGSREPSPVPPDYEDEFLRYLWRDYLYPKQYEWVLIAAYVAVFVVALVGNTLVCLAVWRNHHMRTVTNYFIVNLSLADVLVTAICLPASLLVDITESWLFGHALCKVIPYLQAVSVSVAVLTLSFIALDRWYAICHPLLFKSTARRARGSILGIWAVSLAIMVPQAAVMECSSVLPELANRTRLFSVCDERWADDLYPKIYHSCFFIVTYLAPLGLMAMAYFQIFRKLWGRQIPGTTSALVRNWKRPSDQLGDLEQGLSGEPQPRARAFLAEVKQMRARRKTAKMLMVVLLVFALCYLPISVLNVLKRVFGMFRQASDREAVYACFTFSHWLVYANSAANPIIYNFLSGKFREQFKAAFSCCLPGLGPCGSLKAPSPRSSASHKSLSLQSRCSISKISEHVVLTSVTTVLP
GalR3 antagonist – antagonists of human GalR3. HEK293 GalR3-CNG cAMP membrane potential fluorescence; galR3 body fused to GalR1 C-terminus. inhibition, % at 3 µM. hit rate 0.44% among 360,000. AID 651719;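 active = inhibition above the screen-wide average plus 3 SD, cut at about 13% in these data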;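 note: forskolin and galanin both at EC90 stimulate the cells; cAMP rise reported by CNG channel membrane potential dye signal; 0% = forskolin plus galanin with DMSO and 100% = forskolin alone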
OX1R antag-2 – blocks the human orexin 1 receptor; O43613; AID 485270; hit rate 1.8% among 330,000; OX1R-expressing cells, FRET antagonist read-out; inhibition, % at 6.6 µM; in the data active = inhibition mostly above about 38%, no sharp cut-off; inactive = mostly below about 40%;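 note: 0% = agonist challenge alone and 100% = reference antagonist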
GPR7 antag cf – confirmation of human GPR7 antagonists; shares compounds with GPR7 antag; inhibition, % at 4.4 µM; hit rate 52% among 2,400; GPR7-expressing cells, calcium fluorescence antagonist mode; AID 1952; in the data active = inhibition above about 24%;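 note: stimulated with the GPR7 agonist NPW; 0% = agonist plus vehicle and 100% = vehicle alone without agonist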
MCHR1 antagonist – counter-screen for GPR7 antagonists: antagonists of human MCHR1; shares compounds with GPR7 antag; MCHR1-expressing cells, fluorescence antagonist assay; inhibition, % at 4.4 µM; hit rate 62% among 2,400; AID 2148; in the data active = inhibition above about 22%;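 note: 0% = vehicle with agonist and 100% = vehicle without agonist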
The depositor's hits bear a star; . = not tested or not shown. Rows were chosen to be rich in hits. Some 3.1% of all compounds tested hit in one or more screens of this group.

SMILES	GPR7 antag	CHO parental Ca	OX1R antag-1	GalR3 antagonist	OX1R antag-2	GPR7 antag cf	MCHR1 antagonist
CC1(C)Cc2c(C#N)c(N)n(-c3ccccc3)c(=S)c2CO1	92*	-6	-4	0	19	-3	-7
COc1ccccc1NC(=O)Cn1nnc(-c2ccccc2NS(=O)(=O)c2ccccc2)n1	-3	18	15	2	33	.	.
O=C(NCC(c1ccco1)N1CCCCC1)c1ccc(S(=O)(=O)Nc2ccccc2)cc1 (stereo not drawn)	.	-10	-11	0	9	.	.
CCOC(=O)COc1ccc2c(c1)C(=O)CC1(CCN(C(C)=O)CC1)O2	5	-12	-12	-6	7	.	.
CCN(CC)S(=O)(=O)c1ccc(NC(=O)COc2nc3ccccc3nc2N2CCOCC2)cc1	24*	-7	-23	-1	6	4	7
Cn1nc(C(C)(C)C)cc1C(=O)N1CCCC(C)(C(=O)NS(=O)(=O)C2CC2)C1 (stereo not drawn)	.	.	.	-6	.	.	.
COc1ccc(Nc2nnc(-c3ccc(O)cc3)c3ccccc23)cc1	61*	6	-7	-3	14	71*	74*
CSc1ccccc1C(=O)N(C)C(c1ccccc1)c1ccccc1	22*	-10	10	-12	18	15	61*
O=c1[nH]cnc2nn(C3OC(CO)C(O)C3O)nc12 (stereo not drawn)	.	.	.	-3	.	.	.
O=C(N/N=C\c1cn[nH]c1-c1ccccc1)c1ccc([N+](=O)[O-])cc1	7	-14	-9	2	36	.	.
COc1cccc(NC(=O)CN2CCN(S(=O)(=O)c3ccc(C(C)C)cc3)CC2)c1	35*	-15	-25	0	13	38*	29*
Cc1onc(-c2ccccc2)c1CNC(=O)Nc1ccc(C(F)(F)F)cc1	24*	20	27	0	49*	28*	52*
COc1ccc(CNC(=O)CCNS(=O)(=O)c2cccc3nsnc23)cc1	-12	-6	-15	-1	46	.	.
C=CS(=O)(=O)c1c2cc(OC)ccc2nc2ccc(OC)cc12	.	.	.	-5	.	.	.
CCOC(=O)[C@]12CCC=C1N(Cc1ccco1)C(=O)[C@H](CC(=O)NCCCOC)C2	.	.	.	-5	.	.	.
Cc1cc(C(C)(C)C)cc(C)c1Cn1c2[n+](c3ccc(C(F)(F)F)cc31)CCCCC2	33*	-6	-23	-5	20	29*	32*
Cc1onc(-c2ccccc2)c1C(=O)Nc1nnc(C(C)C)s1	-9	-9	-19	1	8	.	.
Cc1oc(C(C)(C)C)cc1C(=O)NCc1ccc2c(c1)OCO2	-8	-13	-9	-5	1	.	.
Cc1cc(C)cc(NC(=O)Nc2ccc3c(c2)N(C)C(=O)CS3)c1	25*	34*	11	-1	22	30*	76*
COc1ccc(CN2C(=O)c3ccccc3C2c2nnnn2-c2ccc3c(c2)OCCO3)cc1OC (stereo not drawn)	.	.	.	-2	.	.	.
O=C(OC1C2CCC1C1CN(CCc3ccccc3)CC12)c1ccccc1 (stereo not drawn)	42*	-15	-14	-15	14	42*	24*
COC(=O)Nc1ccc(SCC(=O)c2cccc([N+](=O)[O-])c2)cc1	23*	8	-8	1	0	20	60*
CCc1ccc(Nc2n[n+](-c3ccccc3)c(-c3ccc(N(CC)CC)cc3)s2)cc1	62*	45*	29	-2	25	88*	83*
Cc1cc(N2CCN(S(C)(=O)=O)C[C@@H]2C)ccc1N1CCN(Cc2ccccc2)[C@@H](C)C1	.	.	.	-7	.	.	.
C[C@@H]1CNC(=O)c2c(C(=O)N3CCN(c4ccccc4)CC3)ncn21	.	.	.	-6	.	.	.
SMILES	GPR7 antag	CHO parental Ca	OX1R antag-1	GalR3 antagonist	OX1R antag-2	GPR7 antag cf	MCHR1 antagonist
O=C(c1cc(COc2ccc(F)c(F)c2)on1)N1CCN(C2CCCCC2)C(=O)C1	27*	19	8	2	14	11	4
CSC1=C(C#N)C2(CCCC2)C(C#N)=C(N)N1	3	-12	-13	.	-4	.	.
CC1(C)CC(C(CC(=O)N2CCCC2)Cc2ccccc2)CCO1 (stereo not drawn)	23*	-10	-21	1	-1	9	14
N#Cc1ccc(NC(=O)Cn2c3[n+](c4ccc(C(F)(F)F)cc42)CCCCC3)cc1	10	-8	-10	-3	25	.	.
CC(C)n1cc(CN2CCCC(C(=O)Nc3cccc(-c4cc5ccccc5[nH]4)c3)C2)cn1 (stereo not drawn)	27*	1	-11	-2	-3	42*	56*
C#CCOCCOCCOCCNc1nc(N2CCN(C(=O)[C@H](Cc3cc4ccccc4[nH]3)n3cc([C@@H](N)CC(C)C)nn3)CC2)nc(N2CCN(C(=O)[C@H](Cc3cc4ccccc4[nH]3)n3cc([C@@H](N)CC(C)C)nn3)CC2)n1	79*	-10	-5	.	14	54*	33*
Cn1c2nc(=O)[nH]c(=O)c-2cc2ccccc21	.	.	.	-2	.	.	.
O=C(NCC1CC1)c1ccc(-c2cn[nH]c2)c2ccoc12	.	.	.	0	.	.	.
O=C(/C=C/c1ccccc1)NNC(=O)c1cccs1	-3	3	-7	1	17	.	.
CN(C(=O)c1ccc(S(=O)(=O)NC2CCCC2)cc1)C1CCCCC1	30*	-4	-16	3	4	46*	22*
CC(=O)Nc1cc2nc3ccccc3oc-2cc1=O	.	.	.	-6	.	.	.
CCOc1cc(C(=S)N2CCCC2)ccc1OC	-11	-14	5	-10	0	.	.
Cn1c(=O)c(=O)n(C)c2cc(S(=O)(=O)N3CC(=O)N(CCc4ccccc4)C(=O)C3)ccc21	23*	8	-7	-3	10	-1	1
CC#CCN(CC#CC)S(=O)(=O)c1ccc(-n2cnnn2)c(OC)c1	24*	-7	-7	-7	8	11	5
Clc1ccc(-c2csc(NCC3CCCO3)n2)cc1 (stereo not drawn)	.	.	.	-5	.	.	.
COc1ccc2cc(C(=O)NCc3ccccc3)c(=O)oc2c1	34*	-3	-4	-12	8	12	1
COCCNC(=O)C1(C)CCCN(C(=O)c2ccc(C)c(F)c2)C1 (stereo not drawn)	.	.	.	-6	.	.	.
O=C(CN1CCN(S(=O)(=O)c2ccc(Cl)cc2)CC1)Nc1ccc(F)cc1F	24*	-10	-32	.	24	34*	22*
O=C1NC(=Nc2ccccc2)c2c1cccc2[N+](=O)[O-]	32*	-5	-3	-1	74*	-4	-14
COc1cc(OC)c(CN2CCN(c3ccc(F)cc3)CC2)cc1Br	22*	-9	-14	-7	9	17	18
COCC(=O)Nc1c(C(=O)Nc2ccc3c(c2)OCO3)oc2ccccc12	2	-15	-16	2	4	.	.
Cc1ccc(C(=O)NCc2ccc3c(c2)OCO3)o1	28*	-18	-15	-4	2	0	5
